Assay outcomes from PubChem.
Most compounds without a hit are left out; they make up all but 2.3% or so of the library.
TRPC4 block – inhibitors of mouse TRPC4 channel; hit rate 0.39% among 300,000; B-score at 10 µM; Q9QUQ5; HEK293 TRPC4beta/mu-opioid, DAMGO-evoked Fluo4 calcium flux; hits give low values;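 active means B-score over 3 SD under the library average, no early fluorescence shift, positive overall ratio signal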
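Assay system: HEK293 cells with stable TRPC4beta plus mu-opioid receptor expression. Dosing: single dose. Measured by: Fluo4 Ca2+ flux fluorescence. Also added: DAMGO in two steps, submaximal then maximal. Read-out: B score from integrated Fluo4 fluorescence ratio.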
TRPC4 PAM – allosteric potentiators of mouse TRPC4 channel | Q9QUQ5 | HEK293 TRPC4beta/mu-opioid, DAMGO EC20, Fluo-4 Ca2+ flux; hits give high values | B-score at 10 µM | hit rate 0.42% among 310,000;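 active means B-score of calcium response area above 5 SD of library B-scores, with initial fluorescence ratio within 5 SD of library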;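 further: B-score of integrated fluorescence ratio over time as area under calcium response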
TRPC6 act – mouse TRPC6 channel activation | Q61143 | HEK293-TRPC6 membrane potential dye fluorescence; hits give high values | B-score at 10 µM | hit rate 0.13% among 310,000;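 active means B-score of the integrated fluorescence ratio above library mean plus 3 SD, and starting fluorescence ratio within library mean plus 5 SD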;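 further: higher score means more depolarization so channel activation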
Target sequence (Q61143 whole entry, looked up): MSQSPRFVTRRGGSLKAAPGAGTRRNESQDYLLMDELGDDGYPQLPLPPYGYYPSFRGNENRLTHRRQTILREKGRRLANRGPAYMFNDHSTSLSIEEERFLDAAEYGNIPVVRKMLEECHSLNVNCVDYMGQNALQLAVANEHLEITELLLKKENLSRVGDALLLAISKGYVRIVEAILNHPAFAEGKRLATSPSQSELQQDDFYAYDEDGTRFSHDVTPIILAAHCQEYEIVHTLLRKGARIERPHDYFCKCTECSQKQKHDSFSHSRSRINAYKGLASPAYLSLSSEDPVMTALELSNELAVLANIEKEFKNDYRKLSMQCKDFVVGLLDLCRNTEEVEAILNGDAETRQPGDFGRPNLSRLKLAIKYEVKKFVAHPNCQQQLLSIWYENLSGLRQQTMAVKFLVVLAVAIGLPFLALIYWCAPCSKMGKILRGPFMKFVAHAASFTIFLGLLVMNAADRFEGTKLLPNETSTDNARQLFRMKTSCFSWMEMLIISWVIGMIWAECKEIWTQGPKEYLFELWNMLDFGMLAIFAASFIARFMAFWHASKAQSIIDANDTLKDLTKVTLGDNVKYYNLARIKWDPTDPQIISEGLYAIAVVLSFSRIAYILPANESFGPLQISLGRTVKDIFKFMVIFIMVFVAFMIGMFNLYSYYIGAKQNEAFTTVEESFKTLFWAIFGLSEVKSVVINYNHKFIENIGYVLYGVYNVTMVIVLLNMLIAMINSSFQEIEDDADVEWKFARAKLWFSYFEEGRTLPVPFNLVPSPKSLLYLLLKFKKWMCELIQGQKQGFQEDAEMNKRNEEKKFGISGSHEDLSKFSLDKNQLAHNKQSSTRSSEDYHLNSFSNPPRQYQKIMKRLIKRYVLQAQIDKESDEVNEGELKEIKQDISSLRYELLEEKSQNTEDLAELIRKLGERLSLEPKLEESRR
TRPC6 inh – inhibitors of mouse TRPC6 channel; Q61143; HEK293-TRPC6, membrane potential dye, ACh-evoked depolarization; hits give low values; B-score at 10 µM; hit rate 1.1% among 310,000;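 active means B-score under library mean minus 3 SD, initial fluorescence not abnormally high, positive integrated signal ratio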;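 further: B-score derived from integrated fluorescence ratio over the kinetic read; more negative B-score means stronger inhibition of depolarization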
TRPC4 agonist – TRPC4 (mouse) channel activation; AID 2237; Q9QUQ5; hit rate 0.49% among 310,000; HEK293 TRPC4beta/mu-opioid, Fluo4 calcium fluorescence; hits give high values; B-score at 10 µM;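 active means B-score above 5 SD of library B-scores, and initial fluorescence ratio not above library mean plus 5 SD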;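 further: positive B-score marks a calcium rise read as TRPC4 activation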
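system = HEK293 cells stably co-expressing mouse TRPC4beta and mu-opioid receptor | schedule = Fluo4 dye loading 45 min at room temperature, 110 s recording | measure = B-scored integrated calcium fluorescence ratio | signal = Fluo4 calcium-sensitive dye fluorescence, kinetic, 1 Hz baseline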
TRPC4 sel inh 2 – second selectivity test of TRPC6 inhibitors: effect on mouse TRPC4; AID 2776; hit rate 42% among 920; inhibition, % at 10 µM; shares compounds with TRPC6 inh; HEK293 TRPC4/MOR, membrane potential dye fluorescence; channel activated by saturating DAMGO dose;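 active means compounds whose fluorescence signal differed from control wells by over 3 SD, either direction, in both duplicate plates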
TRPC4 spec – tests whether TRPC6 inhibitors also affect mouse TRPC4; AID 2777; hit rate 61% among 920; activity change, negative = inhibition, % at 10 µM; shares compounds with TRPC6 inh; HEK293 TRPC4/mu-opioid, membrane potential fluorescence;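 active means rise or fall in signal beyond 3 SD of buffer-only wells in both replicate plates, either sign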;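 further: integrated kinetic ratio of fluorescence range over baseline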
HEK293 MPD ctr 2-1 – parental HEK293 nonspecific activity of TRPC6 inhibitors, second screen. shares compounds with TRPC6 inh. signal change vs control, % at 10 µM. parental HEK293 membrane potential dye fluorescence; maximal acetylcholine challenge after compound addition. hit rate 31% among 920;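 active means membrane potential signal moving either way by over 3 SD of the maximum-effect control, in both duplicate plates, meaning non-specific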
HEK293 MPD ctr-1 – parental HEK293 nonspecific activity of TRPC6 inhibitors. parental HEK293 membrane potential dye fluorescence. shares compounds with TRPC6 inh. hit rate 60% among 920. AID 2780. membrane potential signal change, % at 10 µM;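 active means membrane potential signal shifting up or down by more than 3 SD of buffer-only wells, on both duplicate plates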
HEK293 MPD ctr-2 – counter-screen for TRPC6 modulators: effect in parental HEK293 cells; membrane potential signal change, % at 10 µM; shares compounds with TRPC6 inh; membrane potential dye fluorescence; AID 488924; hit rate 51% among 2,400;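 active means membrane potential signal moves up or down beyond 5 SD from buffer-only wells, on both duplicate plates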
HEK293 MPD ctr 2-2 – second check of TRPC6 modulator effects in parental HEK293 cells; shares compounds with TRPC6 inh; membrane potential dye fluorescence; after compound, maximal acetylcholine stimulation; inhibition, % at 10 µM; hit rate 14% among 2,400; AID 488926;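 active means membrane potential signal drops by more than 5 SD from the mean control signal, in both duplicate plates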;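 further: plate controls were acetylcholine ECmax control wells for no effect and buffer only wells for full effect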
TRPC4 ctr mod – mouse TRPC4 off-target activity of TRPC6 modulators; shares compounds with TRPC6 inh; HEK293 TRPC4/mu-opioid, membrane potential fluorescence; percent change from control (negative = decrease, positive = increase), % at 10 µM; hit rate 69% among 2,400; AID 488927;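 active means membrane potential signal moved up or down beyond 5 SD of buffer control wells, in both duplicate plates, actives on both sides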;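 further: plate controls were assay buffer wells for no effect and DAMGO maximal-effect wells for full effect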
TRPC4/MOR inh 2 – second selectivity test of TRPC6 modulators against mouse TRPC4 | shares compounds with TRPC6 inh | HEK293 TRPC4/mu-opioid, membrane potential dye fluorescence; stimulated with maximal-effect DAMGO | hit rate 55% among 2,400 | inhibition, % at 10 µM;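 active means drop in membrane potential signal beyond 5 SD of the control wells in both duplicate plates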;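 further: TRPC4 counter screen for TRPC6 hits run under conditions tuned for TRPC6 not TRPC4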
TRPC6 block conf – confirmation of mouse TRPC6 inhibitors | shares compounds with TRPC6 inh | HEK293-TRPC6, membrane potential dye, ACh-evoked depolarization | hit rate 43% among 3,300 | inhibition, % at 10 µM;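 active means fluorescence ratio falls more than 5 SD below the full-stimulation control mean, in both duplicate runs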;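 further: integrated fluorescence ratio of peak minus minimum over baseline after agonist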
TRPC6 act conf – mouse TRPC6 activator confirmation; activation, % at 10 µM; hit rate 11% among 2,800; HEK293-TRPC6 membrane potential dye fluorescence, FDSS; shares compounds with TRPC6 inh; AID 488961;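 active means ratio signal rise beyond 5 SD above unstimulated control wells' mean, seen in both duplicate runs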;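 further: plate controls were buffer EC0 wells for no effect and acetylcholine ECmax response for full effect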
An asterisk follows results filed as active; i = inactive; nt = not tested or not shown.

SMILES	TRPC4 block	TRPC4 PAM	TRPC6 act	TRPC6 inh	TRPC4 agonist	HEK293 MPD ctr-2	HEK293 MPD ctr 2-2	TRPC4 ctr mod	TRPC4/MOR inh 2	TRPC6 block conf	TRPC6 act conf	others
CCCCOc1ccc(CSCCN)cc1Cl	i	i	i	-6.2*	i	i	i	i	59%*	45%*	i
COc1ccccc1C(=O)NC(CCSC)C(=O)NCCCSc1ccccc1 (centres undefined)	i	i	i	i	i	nt	nt	nt	nt	nt	nt
CC1CN(c2oc(-c3ccccc3Cl)nc2C#N)CC(C)O1 (centres undefined)	i	i	i	i	i	nt	nt	nt	nt	nt	nt
O=C(C[n+]1cc2ccccc2c2ccccc21)c1ccccc1	-7*	i	i	-9.8*	49*	nt	nt	nt	nt	i	i	TRPC4 sel inh 2=33%*;TRPC4 spec=0.9%*;HEK293 MPD ctr 2-1=i;HEK293 MPD ctr-1=-486%*
O=C(CN1CCN(S(=O)(=O)c2ccc(Br)cc2)CC1)N/N=C/c1cccs1	i	i	i	i	i	nt	nt	nt	nt	nt	nt
CCCCN(C)CCCNC(=O)CN1C(=O)COc2ccc(S(=O)(=O)N3CCOCC3)cc21	i	i	i	-5.4*	i	i	i	i	i	i	i
Cc1ccccc1Nc1c(-c2cccnc2)nc2ccccn12	i	i	i	-5.6*	i	-132%*	i	-14%*	66%*	i	i
CC1CN(C(=O)CSc2nnc(-c3ccc(Cl)cc3)n2C)CC(C)O1 (centres undefined)	i	i	i	-5.2*	i	i	i	i	i	i	i
Cc1c(C(=O)OC(C)C(C)C[N+](C)(C)C)oc2ccccc12 (centres undefined)	i	i	i	-7.5*	i	i	64%*	i	i	72%*	i
Cc1onc(-c2ccccc2Cl)c1C(=O)Nc1nnc(Cc2ccc(Cl)cc2)s1	i	i	i	-6.6*	i	nt	nt	nt	nt	i	i	TRPC4 sel inh 2=i;TRPC4 spec=i;HEK293 MPD ctr 2-1=i;HEK293 MPD ctr-1=i
COc1ccccc1-c1c(C)oc2c(CN3CCCC(C)C3)c(O)ccc2c1=O (centres undefined)	i	i	i	i	i	nt	nt	nt	nt	nt	nt
COc1cccc(CN(C(=O)Cc2c[nH]c3ccccc23)C(C(=O)NC2CCCCC2)c2ccc(C)o2)c1 (centres undefined)	i	i	i	i	i	nt	nt	nt	nt	nt	nt
CCN(CC)S(=O)(=O)c1ccc(N2CCOCC2)c(NC(=O)COc2ccc(C#N)cc2)c1	i	i	i	i	i	nt	nt	nt	nt	nt	nt
CCOC(=O)c1c(C)[nH]c(C)c1S(=O)(=O)N1CCN(c2ccc(F)cc2)CC1	i	i	i	i	i	nt	nt	nt	nt	nt	nt
CC(=O)N1N=C(c2c(-c3ccccc3)c3cc(Br)ccc3[nH]c2=O)CC1c1ccco1 (centres undefined)	i	i	i	i	i	nt	nt	nt	nt	nt	nt
